Measurements reported in ChEMBL document CHEMBL1152865, “Synthesis and antimycobacterial activities of novel 6-nitroquinolone-3-carboxylic acids” (Eur J Med Chem, 2009).
In brackets after ≈: the same amount, converted by molar mass.

What was measured:
[1] = tested on: Mycobacterium tuberculosis; assay: Antibacterial activity against Mycobacterium tuberculosis H37Rv by agar dilution method; format: functional
Summary of the method: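 Agar dilution in Middlebrook 7H11 agar supplemented with OADC, following an approach similar to NCCLS guidance. MIC determined in duplicate.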

[2] = tested on: Mycolicibacterium smegmatis; assay: Antibacterial activity against Mycobacterium smegmatis ATCC 14468 by agar dilution method; format: functional
Summary of the method: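 Agar dilution on Middlebrook 7H11 agar with OADC supplement, following an NCCLS-type procedure; MIC read in duplicate.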

[3] = Cytotoxicity against african green monkey Vero cells after 72 hrs by MTT assay; format: cell-based; details: chlorocebus sabaeus
Summary of the method: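 Cells exposed to compound for 72 h; viability from cellular MTT conversion to formazan; CC50 derived.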

[4] = Inhibition of Mycobacterium smegmatis DNA gyrase assessed as inhibition of relaxed circular pUC18 supercoiling activity by agarose gel electrophoresis; set-up: species or system Mycolicibacterium smegmatis
Summary of the method: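 Gyrase purified from M. smegmatis, pre-incubated with compound in DMSO. Then 400 ng relaxed pUC18 added in 35 mM Tris-HCl pH 7.5, 5 mM MgCl2, 25 mM potassium glutamate, 2 mM spermidine, 2 mM ATP, BSA, yeast tRNA and 5% glycerol. Incubated 30 min at 37 °C; read-out by agarose gel electrophoresis. Ciprofloxacin and 5% DMSO reactions run as controls.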

[5] = tested on: Mus musculus; assay: Phototoxicity in Swiss albino mouse exposed to 4 hrs of 18 J/cm'2 UV light irradiation assessed as ear thickness at 140 mg/kg, po after 96 hrs; format: organism-based; set-up: dose 140 mg/kg, route oral; details: in vivo
Summary of the method: (§1)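 Female Swiss albino mice about 2 months old, 20-25 g, fasted at least 18 h, six per group. Single oral gavage of 140 mg/kg; vehicle 0.5% aqueous sodium carboxymethylcellulose at 10 ml/kg; lomefloxacin HCl 140 mg/kg as positive control. UVA for 4 h (about 18 J/cm²) from dosing. Both ears scored for erythema, edema and thickness pre-dose, at 4 h, and at about 24, 48, 72 and 96 h.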

[6] = tested on: Mus musculus; assay: Phototoxicity in Swiss albino mouse exposed to 4 hrs of 18 J/cm'2 UV light irradiation assessed as erythema at 140 mg/kg, po; format: organism-based; set-up: dose 140 mg/kg, route oral; details: in vivo; summary of the method: as §1
[7] = tested on: Mus musculus; assay: Phototoxicity in Swiss albino mouse assessed as erythema at 140 mg/kg, po after 4 hrs of 18 J/cm'2 UV light irradiation; format: organism-based; set-up: dose 140 mg/kg, route oral; details: in vivo; summary of the method: as §1
[8] = tested on: Mus musculus; assay: Phototoxicity in Swiss albino mouse exposed to 4 hrs of 18 J/cm'2 UV light irradiation assessed as erythema at 140 mg/kg, po after 24 hrs; format: organism-based; set-up: dose 140 mg/kg, route oral; details: in vivo; summary of the method: as §1
[9] = tested on: Mus musculus; assay: Phototoxicity in Swiss albino mouse exposed to 4 hrs of 18 J/cm'2 UV light irradiation assessed as erythema at 140 mg/kg, po after 48 hrs; format: organism-based; set-up: dose 140 mg/kg, route oral; details: in vivo; summary of the method: as §1
[10] = tested on: Mus musculus; assay: Phototoxicity in Swiss albino mouse exposed to 4 hrs of 18 J/cm'2 UV light irradiation assessed as erythema at 140 mg/kg, po after 72 hrs; format: organism-based; set-up: dose 140 mg/kg, route oral; details: in vivo; summary of the method: as §1
[11] = tested on: Mus musculus; assay: Phototoxicity in Swiss albino mouse exposed to 4 hrs of 18 J/cm'2 UV light irradiation assessed as erythema at 140 mg/kg, po after 96 hrs; format: organism-based; set-up: dose 140 mg/kg, route oral; details: in vivo; summary of the method: as §1
[12] = tested on: Mus musculus; assay: Phototoxicity in Swiss albino mouse exposed to 18 J/cm'2 UV light irradiation assessed as ear thickness at 140 mg/kg, po; format: organism-based; set-up: dose 140 mg/kg, route oral; details: in vivo; summary of the method: as §1
[13] = tested on: Mus musculus; assay: Phototoxicity in Swiss albino mouse assessed as ear thickness at 140 mg/kg, po measured after 4 hrs of 18 J/cm'2 UV light irradiation; format: organism-based; set-up: dose 140 mg/kg, route oral; details: in vivo; summary of the method: as §1
[14] = tested on: Mus musculus; assay: Phototoxicity in Swiss albino mouse exposed to 4 hrs of 18 J/cm'2 UV light irradiation assessed as ear thickness at 140 mg/kg, po after 24 hrs; format: organism-based; set-up: dose 140 mg/kg, route oral; details: in vivo; summary of the method: as §1
[15] = tested on: Mus musculus; assay: Phototoxicity in Swiss albino mouse exposed to 4 hrs of 18 J/cm'2 UV light irradiation assessed as ear thickness at 140 mg/kg, po after 48 hrs; format: organism-based; set-up: dose 140 mg/kg, route oral; details: in vivo; summary of the method: as §1
[16] = tested on: Mus musculus; assay: Phototoxicity in Swiss albino mouse exposed to 4 hrs of 18 J/cm'2 UV light irradiation assessed as ear thickness at 140 mg/kg, po after 72 hrs; format: organism-based; set-up: dose 140 mg/kg, route oral; details: in vivo; summary of the method: as §1
[17] = tested on: Mycobacterium tuberculosis; assay: Antimycobacterial activity against Mycobacterium tuberculosis ATCC 35801 infected in CD1 mouse assessed as bacterial load in lungs at 50 mg/kg, ip administered 10 days postinfection for 10 days measured after 35 days of infection; format: functional; details: route intraperitoneal
Summary of the method: (§2)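 Six-week-old female CD-1 mice, six per group, infected intravenously via the caudal vein with approximately 10⁷ viable M. tuberculosis ATCC 35801. Intraperitoneal treatment ran days 10–20 post-infection. At day 35, spleen and right lung were homogenized, serially 10-fold diluted and plated on 7H10 agar, incubated 37 °C, 4 weeks. Log CFU compared with vehicle-treated controls.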

[18] = tested on: Mycobacterium tuberculosis; assay: Antimycobacterial activity against Mycobacterium tuberculosis ATCC 35801 infected in CD1 mouse assessed as bacterial load in spleen at 50 mg/kg, ip administered 10 days postinfection for 10 days measured after 35 days of infection; format: functional; details: route intraperitoneal; summary of the method: as §2

SMILES	MIC [1]	MIC [2]	CC50 at 72 h [3]	IC50 [4]	other results
O=C(O)c1cn(C2CC2)c2cc(N3CCN(C(=O)c4ccco4)CC3)c([N+](=O)[O-])cc2c1=O	0.69 µM (≈ 0.312 µg/mL)	1.39 µM (≈ 0.629 µg/mL)	111 µM	30 µg/mL (≈ 66.3 µM)	–
Cc1onc(-c2c(F)cccc2F)c1C(=O)N1CCN(c2cc3c(cc2[N+](=O)[O-])c(=O)c(C(=O)O)cn3C(C)(C)C)CC1	2.62 µM (≈ 1.56 µg/mL)	10.5 µM (≈ 6.25 µg/mL)	105 µM	30 µg/mL (≈ 50.4 µM)	–
O=C(O)c1cn(-c2ccc(F)cc2)c2cc(N3CCN(C(=O)C4COc5ccccc5O4)CC3)c([N+](=O)[O-])cc2c1=O (configuration not stated)	2.72 µM (≈ 1.56 µg/mL)	10.9 µM (≈ 6.25 µg/mL)	54.4 µM	30 µg/mL (≈ 52.2 µM)	–
CCn1cc(C(=O)O)c(=O)c2cc(F)c(N3CCNC(C)C3)c(F)c21 (configuration not stated) [LOMEFLOXACIN]	–	–	–	–	Activity [5]: 0.6 mm; Activity [6]: Non-toxic; Activity [7]: Toxic; Activity [8]: Toxic; Activity [9]: Toxic; Activity [10]: Toxic; Activity [11]: Toxic; Activity [12]: 0.31 mm; Activity [13]: 0.4 mm; Activity [14]: 0.48 mm; Activity [15]: 0.53 mm; Activity [16]: 0.64 mm
CC(C)(C)n1cc(C(=O)O)c(=O)c2cc([N+](=O)[O-])c(N3CCN(C(=O)c4ccco4)CC3)cc21	6.68 µM (≈ 3.13 µg/mL)	13.3 µM (≈ 6.25 µg/mL)	–	30 µg/mL (≈ 64 µM)	–
CC1CN(c2cc3c(cc2[N+](=O)[O-])c(=O)c(C(=O)O)cn3-c2ccc(F)cc2)CC(C)O1 (configuration not stated)	3.53 µM (≈ 1.56 µg/mL)	14.2 µM (≈ 6.25 µg/mL)	70.8 µM	20 µg/mL (≈ 45.3 µM)	–
O=C(O)c1cn2c(n1)CN(c1cc3c(cc1[N+](=O)[O-])c(=O)c(C(=O)O)cn3C1CC1)CC2	1.78 µM (≈ 0.782 µg/mL)	7.12 µM (≈ 3.13 µg/mL)	142 µM	–	–
CC(C)(C)n1cc(C(=O)O)c(=O)c2cc([N+](=O)[O-])c(N3CCN(C(c4ccccc4)c4ccc(Cl)cc4)CC3)cc21 (configuration not stated)	5.44 µM (≈ 3.13 µg/mL)	10.9 µM (≈ 6.25 µg/mL)	–	30 µg/mL (≈ 52.2 µM)	–
COc1c(N2CCNC(C)C2)c(F)cc2c(=O)c(C(=O)O)cn(C3CC3)c12 (configuration not stated) [GATIFLOXACIN]	1.04 µM (≈ 0.39 µg/mL)	2.08 µM (≈ 0.781 µg/mL)	> 155 µM	–	log10cfu [17]: 6.02; log10cfu [18]: 6.92
CN1CCN(c2cc3c(cc2[N+](=O)[O-])c(=O)c(C(=O)O)cn3C2CC2)CC1c1ccccc1 (configuration not stated)	0.2 µM (≈ 0.0897 µg/mL)	0.87 µM (≈ 0.39 µg/mL)	136 µM	30 µg/mL (≈ 66.9 µM)	Activity [5]: 0.34 mm; Activity [6]: Non-toxic; Activity [7]: Non-toxic; Activity [9]: Non-toxic; Activity [10]: Non-toxic; Activity [11]: Non-toxic; Activity [12]: 0.3 mm; Activity [13]: 0.31 mm; Activity [14]: 0.3 mm; Activity [15]: 0.32 mm; Activity [16]: 0.32 mm
CC(C)(C)NC(=O)C1c2ccccc2CCN1c1cc2c(cc1[N+](=O)[O-])c(=O)c(C(=O)O)cn2C1CC1 (configuration not stated)	1.55 µM (≈ 0.782 µg/mL)	3.09 µM (≈ 1.56 µg/mL)	–	30 µg/mL (≈ 59.5 µM)	–
O=C(O)c1cn(C2CC2)c2cc(N3CCC(n4c(=O)[nH]c5cc(Cl)ccc54)CC3)c([N+](=O)[O-])cc2c1=O	1.49 µM (≈ 0.781 µg/mL)	2.97 µM (≈ 1.56 µg/mL)	–	20 µg/mL (≈ 38.2 µM)	–
O=C(O)c1cn(C2CC2)c2cc(N3CCC(O)(c4ccc(Cl)cc4)CC3)c([N+](=O)[O-])cc2c1=O	0.81 µM (≈ 0.392 µg/mL)	3.22 µM (≈ 1.56 µg/mL)	129 µM	5 µg/mL (≈ 10.3 µM)	–
